These results are taken from ChEMBL document CHEMBL1155077, “Kinesin spindle protein (KSP) inhibitors. 9. Discovery of (2S)-4-(2,5-difluorophenyl)-n-[(3R,4S)-3-fluoro-1-methylpiperidin-4-yl]-2-(hydroxymethyl)-N-methyl-2-phenyl-2,5-dihydro-1H-pyrrole-1-carboxamide (MK-0731) for the treatment of taxane-refractory cancer” (J Med Chem, 2008).

Calls of active or inactive are those of the source.

Series [1] is described as follows: Induction of apoptosis in human […] cells assessed as caspase 3 activation after 48 hrs by fluorescent assay. The class given is functional, cell-based. In outline: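 A2780 cells seeded 20 000/well, grown overnight, then treated in triplicate 48 h with vehicle or compound, 300 to 0.415 nM (7-point, 3-fold series), 0.1% DMSO final.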
Series [2] is described as follows: Half life in dog at 0.4 mg/kg, iv. The conditions noted are these: in vivo. More on the design: dose 0.4 mg/kg, route intravenous. The series is classed as ADME, organism-based, Canis lupus familiaris.
Series [3] relates to A2780. Description: Induction of mitotic arrest in human A2780 cells expressing MDR1 after 16 hrs. The series is classed as functional, cell-based. The conditions noted are these: A2780, 16 h.
Series [4] concerns the target Kinesin-like protein KIF1B (Homo sapiens, UniProt O60333). Briefly: Inhibition of cloned human Kif1B.
Series [5] is described as follows: Toxicity in human A2780 cells xenografted clr:NU/NU-nuBR mouse assessed as maximum tolerated dose. The class given is organism-based. The conditions noted are these: in vivo. In outline: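 Maximum tolerated dose was set in protocols in naive mice that varied dose, vehicle and frequency, with survival as the end point and peripheral blood counts tracked. The schedule was sc injection every 4 days × 3 in saline acidified to pH 4.0, 100 µL per dose.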
A general note: In xenograft studies the graft and the host belong to different species.

For series [6], the target named is T1, Kinesin heavy chain isoform 5A (Homo sapiens, UniProt Q12840).
T1 sequence (Q12840 whole entry): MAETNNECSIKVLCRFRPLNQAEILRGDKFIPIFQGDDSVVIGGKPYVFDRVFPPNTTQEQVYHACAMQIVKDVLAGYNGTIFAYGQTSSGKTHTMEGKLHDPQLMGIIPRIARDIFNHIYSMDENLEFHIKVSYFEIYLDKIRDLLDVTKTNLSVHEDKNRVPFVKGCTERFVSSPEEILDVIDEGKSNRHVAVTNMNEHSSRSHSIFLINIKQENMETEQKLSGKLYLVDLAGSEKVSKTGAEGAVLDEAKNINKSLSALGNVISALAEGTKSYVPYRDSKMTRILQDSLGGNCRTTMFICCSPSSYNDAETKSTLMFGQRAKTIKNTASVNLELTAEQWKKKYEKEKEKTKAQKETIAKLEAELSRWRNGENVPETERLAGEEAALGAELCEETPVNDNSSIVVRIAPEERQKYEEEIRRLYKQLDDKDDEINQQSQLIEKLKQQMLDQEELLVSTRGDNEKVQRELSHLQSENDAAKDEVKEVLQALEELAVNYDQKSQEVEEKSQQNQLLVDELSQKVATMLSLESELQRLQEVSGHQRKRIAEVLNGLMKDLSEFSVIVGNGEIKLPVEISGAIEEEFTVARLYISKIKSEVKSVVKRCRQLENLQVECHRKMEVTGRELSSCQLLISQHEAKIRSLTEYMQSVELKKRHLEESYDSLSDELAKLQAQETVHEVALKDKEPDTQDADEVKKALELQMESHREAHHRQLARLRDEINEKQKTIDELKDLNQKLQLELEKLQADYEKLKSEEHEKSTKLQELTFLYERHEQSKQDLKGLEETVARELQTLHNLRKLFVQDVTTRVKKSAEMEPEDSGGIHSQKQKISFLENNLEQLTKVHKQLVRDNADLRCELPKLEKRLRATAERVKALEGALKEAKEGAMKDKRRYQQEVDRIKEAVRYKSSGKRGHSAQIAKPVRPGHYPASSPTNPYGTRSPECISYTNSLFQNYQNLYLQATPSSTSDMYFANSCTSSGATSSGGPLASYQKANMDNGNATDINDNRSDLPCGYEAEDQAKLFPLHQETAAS
Description: Inhibition of cloned human nKHC.

The target of series [7] is Kinesin-like protein KIF3A (Homo sapiens, UniProt Q9Y496). Briefly: Inhibition of cloned human Kif3A.
The species named for series [8] is Mus musculus. Briefly: Toxicity in naive mouse assessed as neutopenia after 6 days. The class given is organism-based. The conditions noted are these: in vivo, 144 h. In outline:
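Naive mice dosed under protocols varying dose, vehicle and frequency, with survival as the end point; peripheral blood counts, including neutrophils, followed after dosing.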

Series [9] can be described thus: Toxicity in clr:NU/NU-nuBR mouse assessed as maximum tolerated dose after 24 hrs. The class given is organism-based. Conditions: in vivo. Put shortly:
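Naive, non-xenografted mice, in a large cohort. Drug was given by continuous delivery from subcutaneously implanted osmotic minipumps over 24 h. The maximum tolerated dose was set with survival as the end point, and peripheral blood counts were followed to assess myelosuppression.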

Series [10] is described as follows: Dissociation constant, pKa by Sirius GLpKa titrator. The series is classed as physicochemical. In outline: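 Potentiometric pKa measured on a Sirius GLpKa titrator; mean of n = 3 determinations unless marked as a single determination.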
The nature of series [11]: Inhibition of tubulin polymerization at 20 uM. In outline: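 Tubulin at 2.5 mg/mL with 0.5 mM GTP in 80 mM K-PIPES pH 6.8, 1 mM MgCl2, 1 mM EGTA; compound at 20 µM final from DMSO; 37 °C. Light scattering read at 320 and 340 nm every 30 s for 75 min, with paclitaxel and colchicine (20 µM) controls.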
Series [12] deals with T2, Kinesin-like protein KIF23 (Homo sapiens, UniProt Q02241).
T2 sequence (Q02241 whole entry): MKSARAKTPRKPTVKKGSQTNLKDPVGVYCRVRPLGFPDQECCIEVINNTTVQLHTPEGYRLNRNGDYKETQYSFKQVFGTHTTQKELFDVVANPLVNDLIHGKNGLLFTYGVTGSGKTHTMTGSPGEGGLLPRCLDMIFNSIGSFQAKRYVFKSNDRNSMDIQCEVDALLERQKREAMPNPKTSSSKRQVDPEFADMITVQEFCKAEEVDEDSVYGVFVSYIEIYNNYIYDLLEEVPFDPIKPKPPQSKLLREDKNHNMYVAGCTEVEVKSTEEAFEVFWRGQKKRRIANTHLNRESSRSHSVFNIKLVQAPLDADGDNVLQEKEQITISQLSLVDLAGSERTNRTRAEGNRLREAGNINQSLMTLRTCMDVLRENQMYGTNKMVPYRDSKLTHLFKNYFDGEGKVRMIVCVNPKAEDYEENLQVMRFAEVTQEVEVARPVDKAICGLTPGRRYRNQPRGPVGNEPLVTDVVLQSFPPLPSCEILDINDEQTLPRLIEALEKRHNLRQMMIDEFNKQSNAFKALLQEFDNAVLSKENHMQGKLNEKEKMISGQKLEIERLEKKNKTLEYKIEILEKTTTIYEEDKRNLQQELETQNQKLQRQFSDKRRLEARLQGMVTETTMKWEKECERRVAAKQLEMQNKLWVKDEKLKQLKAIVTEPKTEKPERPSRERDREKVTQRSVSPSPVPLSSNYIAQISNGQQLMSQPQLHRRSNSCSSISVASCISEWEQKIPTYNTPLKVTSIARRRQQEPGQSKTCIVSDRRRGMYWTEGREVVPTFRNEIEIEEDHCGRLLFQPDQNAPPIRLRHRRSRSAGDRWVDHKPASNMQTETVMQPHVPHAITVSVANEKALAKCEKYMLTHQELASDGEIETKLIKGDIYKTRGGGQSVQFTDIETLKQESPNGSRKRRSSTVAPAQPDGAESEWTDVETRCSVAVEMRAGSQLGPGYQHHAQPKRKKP
Briefly: Inhibition of cloned human MKLP1.

The target in series [13] is Voltage-gated inwardly rectifying potassium channel KCNH2 (Homo sapiens, UniProt Q12809).
The nature of series [14]: Volume of distribution at steady state in rat at 1 mg/kg, iv. More on the design: dose 1 mg/kg, route intravenous. The series is classed as ADME, organism-based. Conditions: in vivo, read-out: Vdss.

Sequence of Voltage-gated inwardly rectifying potassium channel KCNH2 (Q12809 whole entry): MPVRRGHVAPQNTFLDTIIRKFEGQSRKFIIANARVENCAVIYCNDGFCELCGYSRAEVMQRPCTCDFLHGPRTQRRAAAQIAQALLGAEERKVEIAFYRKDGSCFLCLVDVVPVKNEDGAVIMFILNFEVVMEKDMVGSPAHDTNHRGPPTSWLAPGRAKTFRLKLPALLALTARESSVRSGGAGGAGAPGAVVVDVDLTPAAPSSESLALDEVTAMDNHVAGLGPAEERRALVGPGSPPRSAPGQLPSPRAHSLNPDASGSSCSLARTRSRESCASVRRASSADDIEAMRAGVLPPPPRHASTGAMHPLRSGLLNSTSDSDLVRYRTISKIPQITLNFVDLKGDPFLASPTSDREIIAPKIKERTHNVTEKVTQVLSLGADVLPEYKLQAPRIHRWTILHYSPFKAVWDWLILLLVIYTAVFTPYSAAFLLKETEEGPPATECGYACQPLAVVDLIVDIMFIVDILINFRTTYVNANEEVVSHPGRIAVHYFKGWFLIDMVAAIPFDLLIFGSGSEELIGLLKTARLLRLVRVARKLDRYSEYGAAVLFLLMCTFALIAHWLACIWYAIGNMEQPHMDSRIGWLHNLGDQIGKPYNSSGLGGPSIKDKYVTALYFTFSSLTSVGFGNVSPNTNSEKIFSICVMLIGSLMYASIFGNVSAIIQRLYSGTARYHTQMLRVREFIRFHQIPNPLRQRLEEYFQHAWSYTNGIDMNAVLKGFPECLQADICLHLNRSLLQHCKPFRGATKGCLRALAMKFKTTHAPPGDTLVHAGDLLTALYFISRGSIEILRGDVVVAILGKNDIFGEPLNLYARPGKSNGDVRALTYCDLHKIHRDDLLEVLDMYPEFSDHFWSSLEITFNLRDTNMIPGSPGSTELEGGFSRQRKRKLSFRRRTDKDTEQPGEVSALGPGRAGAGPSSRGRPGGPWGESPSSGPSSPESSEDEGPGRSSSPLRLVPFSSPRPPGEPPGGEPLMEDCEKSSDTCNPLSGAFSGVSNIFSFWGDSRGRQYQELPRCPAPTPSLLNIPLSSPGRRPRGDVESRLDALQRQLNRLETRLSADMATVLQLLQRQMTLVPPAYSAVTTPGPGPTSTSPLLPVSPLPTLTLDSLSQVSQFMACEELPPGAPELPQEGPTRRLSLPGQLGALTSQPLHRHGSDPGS
Sequence of Kinesin-like protein KIF1B (O60333 whole entry): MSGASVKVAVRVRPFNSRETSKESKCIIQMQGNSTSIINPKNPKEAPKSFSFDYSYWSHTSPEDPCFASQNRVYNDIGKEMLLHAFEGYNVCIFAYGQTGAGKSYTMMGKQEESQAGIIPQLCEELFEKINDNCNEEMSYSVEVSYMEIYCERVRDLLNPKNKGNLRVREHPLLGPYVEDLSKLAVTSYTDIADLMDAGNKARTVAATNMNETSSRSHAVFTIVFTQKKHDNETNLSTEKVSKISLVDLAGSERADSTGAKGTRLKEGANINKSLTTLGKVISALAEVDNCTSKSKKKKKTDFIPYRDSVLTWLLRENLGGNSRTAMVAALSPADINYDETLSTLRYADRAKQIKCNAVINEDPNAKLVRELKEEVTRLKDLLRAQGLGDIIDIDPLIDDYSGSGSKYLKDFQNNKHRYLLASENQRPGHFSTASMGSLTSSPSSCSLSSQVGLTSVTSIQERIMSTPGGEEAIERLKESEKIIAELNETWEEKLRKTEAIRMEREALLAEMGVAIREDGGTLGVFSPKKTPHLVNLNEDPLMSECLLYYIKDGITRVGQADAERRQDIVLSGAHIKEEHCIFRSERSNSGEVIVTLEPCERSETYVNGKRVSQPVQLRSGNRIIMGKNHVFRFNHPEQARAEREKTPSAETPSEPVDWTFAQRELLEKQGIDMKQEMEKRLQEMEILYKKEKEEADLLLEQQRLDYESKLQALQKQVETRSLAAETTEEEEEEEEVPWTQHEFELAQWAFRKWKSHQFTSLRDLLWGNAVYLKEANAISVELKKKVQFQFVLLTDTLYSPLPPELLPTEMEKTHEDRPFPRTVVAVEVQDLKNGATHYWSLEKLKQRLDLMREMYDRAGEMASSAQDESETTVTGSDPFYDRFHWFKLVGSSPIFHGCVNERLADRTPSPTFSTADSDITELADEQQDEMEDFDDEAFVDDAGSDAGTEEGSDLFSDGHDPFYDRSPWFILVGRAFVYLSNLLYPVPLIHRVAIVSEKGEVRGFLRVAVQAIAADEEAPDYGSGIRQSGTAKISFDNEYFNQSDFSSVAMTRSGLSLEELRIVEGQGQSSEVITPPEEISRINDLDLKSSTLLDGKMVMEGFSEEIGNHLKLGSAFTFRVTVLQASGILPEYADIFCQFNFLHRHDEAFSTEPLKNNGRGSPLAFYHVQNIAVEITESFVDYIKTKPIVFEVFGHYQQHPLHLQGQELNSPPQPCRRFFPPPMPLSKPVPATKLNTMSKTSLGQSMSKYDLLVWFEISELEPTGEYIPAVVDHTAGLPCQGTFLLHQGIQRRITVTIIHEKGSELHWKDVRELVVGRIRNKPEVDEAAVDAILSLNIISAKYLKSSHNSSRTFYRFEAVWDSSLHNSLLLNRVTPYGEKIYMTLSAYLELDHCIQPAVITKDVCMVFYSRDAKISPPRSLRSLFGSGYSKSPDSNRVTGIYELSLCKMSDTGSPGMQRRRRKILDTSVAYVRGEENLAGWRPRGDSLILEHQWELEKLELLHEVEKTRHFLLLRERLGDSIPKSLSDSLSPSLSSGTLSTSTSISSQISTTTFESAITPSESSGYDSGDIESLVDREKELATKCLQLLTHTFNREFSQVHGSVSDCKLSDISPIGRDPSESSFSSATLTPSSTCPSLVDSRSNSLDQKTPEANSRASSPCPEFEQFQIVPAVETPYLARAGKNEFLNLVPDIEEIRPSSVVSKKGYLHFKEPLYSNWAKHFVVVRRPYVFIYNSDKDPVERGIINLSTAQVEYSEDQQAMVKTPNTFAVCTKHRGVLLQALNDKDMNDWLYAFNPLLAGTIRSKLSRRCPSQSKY
Sequence of Kinesin-like protein KIF3A (Q9Y496 whole entry): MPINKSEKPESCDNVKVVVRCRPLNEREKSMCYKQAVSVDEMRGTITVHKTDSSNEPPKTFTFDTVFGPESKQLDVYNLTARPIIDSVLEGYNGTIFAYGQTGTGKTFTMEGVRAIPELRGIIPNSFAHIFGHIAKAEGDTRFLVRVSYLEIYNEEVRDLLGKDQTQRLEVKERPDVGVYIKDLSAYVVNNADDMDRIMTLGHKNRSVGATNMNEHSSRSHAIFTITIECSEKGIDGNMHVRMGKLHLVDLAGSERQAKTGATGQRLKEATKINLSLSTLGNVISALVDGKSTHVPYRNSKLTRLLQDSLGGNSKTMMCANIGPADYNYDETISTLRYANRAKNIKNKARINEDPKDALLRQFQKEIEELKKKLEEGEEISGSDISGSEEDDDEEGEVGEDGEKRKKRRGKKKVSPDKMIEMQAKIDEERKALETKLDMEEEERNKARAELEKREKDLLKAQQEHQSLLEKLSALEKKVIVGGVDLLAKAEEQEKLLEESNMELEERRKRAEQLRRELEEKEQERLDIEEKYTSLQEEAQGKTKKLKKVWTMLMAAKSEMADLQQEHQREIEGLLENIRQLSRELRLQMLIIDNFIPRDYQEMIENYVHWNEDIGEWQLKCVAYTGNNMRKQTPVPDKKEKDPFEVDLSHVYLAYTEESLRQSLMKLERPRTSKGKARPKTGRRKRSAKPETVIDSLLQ

With `CN1CC[C@H](N(C)C(=O)N2CC(c3cc(F)ccc3F)=C[C@@]2(CO)c2ccccc2)[C@H](F)C1`, the EC50 (commonly the concentration at which the effect is half-maximal) in series [1] is 2.7 nM; in [3], 5.3 nM. Further, the half-life (as a rule, the time needed for the level to fall by half in the phase considered) in series [2] was 120 min. Also, the IC50 (commonly the concentration that inhibits the measured activity by half) in series [4] was greater than 50 µM; in [6], greater than 50 µM; in [7], greater than 50 µM; in series [12] it was greater than 50 µM; in series [13] it was 20.5 µM. Also, the MTD (commonly the highest dose tested that stayed within the study's limit of toxicity) in series [5] came out at 100 mg/kg. In addition, the Activity result in series [8] was “Toxic”. The MTD at 24 h in [9] amounted to 12 mg/kg. Moreover, the pKa (in general, the negative logarithm of the acid dissociation constant) in series [10] was found to be 7.6. Also, the outcome in [11] was inactive. The Vd in series [14] stood at 3 L/kg.
